Screening data from PubChem BioAssay.
CHO parental Ca – ATP-evoked calcium signal inhibitors, parental CHO, primary screen, counter-screen for OX1R antagonist project, cell-based, fluorescence, Fluo-8 calcium dye | parental CHO-K1, ATP-induced calcium, Fluo-8 fluorescence | AID 463079, 2010 | actives 0.63% (n = 330,000) | inhibition, % at 5.6 µM;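 active = inhibition above that plate's mean sample inhibition plus 3 SD, cut at about 26% in these data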;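 also: 0% = ATP-challenged DMSO wells and 100% = DMSO wells without ATP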
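Test system: untransfected parental CHO cell line. Compound: one dose, 5.6 µM nominal. Detection: intracellular calcium via Fluo-8 no-wash fluorescent dye. Measure: % inhibition. Benchmarks: ATP-challenged DMSO wells low, unchallenged DMSO wells high.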
GPR7 antag – GPR7 receptor antagonists, primary screen, cell-based, fluorescence, single concentration. Neuropeptides B/W receptor type 1 (Homo sapiens), P48145. GPR7-expressing cells, fluorescence antagonist assay. inhibition, % at 4.4 µM. actives 1.1% (n = 290,000). AID 1861, 2009; in the data active = inhibition above about 16%, passing the limit was not always enough;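 also: cells stimulated with the agonist NPW; 0% = agonist with vehicle and 100% = vehicle without agonist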
Target sequence (P48145 whole entry, looked up): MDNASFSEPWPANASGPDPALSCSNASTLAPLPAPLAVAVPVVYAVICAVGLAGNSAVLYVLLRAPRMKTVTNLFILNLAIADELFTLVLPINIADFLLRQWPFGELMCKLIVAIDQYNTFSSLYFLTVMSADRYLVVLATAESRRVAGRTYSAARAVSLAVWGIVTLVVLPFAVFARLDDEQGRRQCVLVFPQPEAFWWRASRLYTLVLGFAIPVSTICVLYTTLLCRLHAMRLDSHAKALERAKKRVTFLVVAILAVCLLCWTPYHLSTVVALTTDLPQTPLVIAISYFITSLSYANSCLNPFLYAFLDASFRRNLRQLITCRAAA
TAAR1 agonist – human TAAR1 agonists, primary screen, Fluo-8 calcium fluorescence, CHO RD-HGA16 cells; Trace amine-associated receptor 1 (Homo sapiens), Q96RJ0; vehicle wells 0%, saturating PEA agonist 100%; activation, % at 3 µM; actives 0.99% (n = 360,000); AID 624467, 2012;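 active = activation above the mean activation of all test compounds in the run plus 3 SD, cut at about 38% in these data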
Target sequence (Q96RJ0 whole entry, looked up): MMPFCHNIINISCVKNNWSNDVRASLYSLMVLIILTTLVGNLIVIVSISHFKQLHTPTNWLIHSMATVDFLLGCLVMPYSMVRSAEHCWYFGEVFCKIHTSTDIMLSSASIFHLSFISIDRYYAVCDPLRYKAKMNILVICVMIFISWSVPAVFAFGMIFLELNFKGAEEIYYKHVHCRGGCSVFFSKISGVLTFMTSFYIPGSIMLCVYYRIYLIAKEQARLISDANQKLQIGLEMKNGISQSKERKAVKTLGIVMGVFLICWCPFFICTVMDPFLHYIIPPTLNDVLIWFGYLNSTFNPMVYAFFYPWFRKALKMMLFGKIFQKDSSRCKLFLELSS
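System: CHO-derived RD-HGA16 cells with stable Gα16 and human TAAR1. Times: 17-24 h plating, Fluo-8 75 min 37 °C, 30 min RT. Measured by: calcium-sensitive Fluo-8 signal, excitation 470-495, emission 515-575 nm. Read-out basis: % activation relative to PEA EC100 response. Control set: DMSO and PEA EC100. Repeats: no replicates (n 1).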
OX1R antag-1 – OX1R (HCRTR1) antagonists, primary screen, fluorescence, CHO/OX1R cells, Fluo-8 calcium, orexin A; Fluo-8 calcium fluorescence; actives 0.43% (n = 330,000); inhibition, % at 5 µM; Orexin/Hypocretin receptor type 1 (Homo sapiens), O43613; AID 434989, 2010;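 active = inhibition above its plate's threshold, mean inhibition of all tested compounds on the plate plus 3 SD, cut at about 37% in these data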;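 also: 0% = orexin A challenge wells and 100% = SB-334867-A antagonist wells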
TAAR1 antagonist – human TAAR1 antagonists, primary screen, Fluo-8 calcium fluorescence, CHO RD-HGA16 cells. Trace amine-associated receptor 1 (Homo sapiens), Q96RJ0. actives 1.5% (n = 360,000). inhibition, % at 3 µM. AID 624466, 2012. antagonist;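 active = inhibition above a per-plate cutoff, the mean inhibition of test compounds on that plate plus 3 SD, cut at about 49% in these data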;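 also: 0% = DMSO plus EC80 beta-PEA response and 100% = DMSO alone without agonist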
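Material: RD-HGA16 CHO cells with stable hTAAR1 and Gα16; Dosing: single nominal final test compound concentration of 3 µM; Schedule: seeding 17-24 h prior, 75-min 37 °C, 30-min RT dye loading; Detection: kinetic Fluo-8 calcium fluorescence measurement; Measure: % inhibition from peak post-agonist over basal fluorescence ratio; Benchmarks: vehicle and agonist controls.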
OX1R antag-2 – antagonists of human orexin 1 receptor (OX1R). actives 1.8% (n = 330,000). Orexin/Hypocretin receptor type 1 (Homo sapiens), O43613. inhibition, % at 6.6 µM. OX1R-expressing cells, FRET antagonist read-out; in the data active = inhibition mostly above about 38%, no sharp cut-off; inactive = mostly below about 40%;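 also: 0% = agonist challenge alone and 100% = reference antagonist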
OX1R HTRF confirm – OX1R (HCRTR1) antagonists, confirmation, cell-based, HTRF; OX1R-expressing cells, HTRF antagonist assay; actives 49% (n = 1,800); AID 492964, 2010; inhibition, % at 6.6 µM; shares compounds with OX1R antag-2; in the data active = inhibition above about 55%;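 also: CHO cells expressing OX1R stimulated with orexin A at about EC80; 0% = agonist challenge alone and 100% = reference antagonist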
CHO-K1 HTRF – signal inhibition in parental CHO-K1 cells, counter-screen for OX1R antagonist project, cell-based, HTRF; actives 48% (n = 1,800); AID 493232, 2011; HTRF counterscreen; inhibition, % at 6.6 µM; shares compounds with OX1R antag-2; in the data active = inhibition above about 17%;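 also: 0% = agonist challenge with vehicle and 100% = vehicle alone without agonist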
Starred values were filed as active, the others as inactive; . = not tested or not shown. Shown are actives, neighbours in structure and some others; about 4.6% of the full set was active somewhere.

SMILES	CHO parental Ca	GPR7 antag	TAAR1 agonist	OX1R antag-1	TAAR1 antagonist	OX1R antag-2	OX1R HTRF confirm	CHO-K1 HTRF
CCOC(=O)N1CCN(C(=O)CSc2nc(=O)n3ccccc3n2)CC1	5.2	.	0.3	-16.6	-16.3	5.0	.	.
COc1ccc(CC(N)c2csc(Nc3cc(NCCCO)ncn3)n2)cc1 (stereo not drawn)	.	.	0.8	.	4.4	.	.	.
O=C(NCc1cccnc1)C1CCCN(S(=O)(=O)c2cccc3nsnc23)C1 (stereo not drawn)	-7.5	-9.8	1.5	-12.2	6.1	89.2*	45.7	32.0*
COc1cc(/C=C/c2sc3ccccc3[n+]2CCCS(=O)(=O)[O-])ccc1O	5.7	15.6	8.9	9.3	1.1	86.2*	58.9*	99.1*
CCCc1c(Cc2cccc(F)c2)ncn1Cc1cccc(-c2ccccc2)c1	.	.	3.3	.	-1.5	.	.	.
N#C/C(=N\Nc1ccc([N+](=O)[O-])cc1)C(N)=S	8.3	4.2	5.1	17.2	-29.7	89.8*	64.2*	50.9*
CN1C(=O)/C(=C2\SC(=S)N(C(CCC(=O)O)C(=O)O)C2=O)c2ccccc21 (stereo not drawn)	-0.3	-4.6	6.2	-14.6	-5.2	141.8*	57.2*	102.0*
O=C(c1ccc2c(c1)C(=O)NC2=O)c1ccc2c(c1)C(=O)NC2=O	.	.	4.9	.	5.4	.	.	.
Cn1nc(C(C)(C)C)cc1C(=O)N1CCCCC1c1cc(C(=O)Nc2ccccc2Cl)no1 (stereo not drawn)	.	.	6.1	.	-2.7	.	.	.
CC(C)(CO)N=C1NS(=O)(=O)c2cc([N+](=O)[O-])ccc21	-1.9	-9.3	-0.1	-10.1	14.8	99.5*	56.4*	63.3*
OC[C@H]1O[C@H](c2nc(-c3nc(-c4cccc(-n5cccc5)c4)no3)cs2)C[C@@H]1O	.	.	11.3	.	35.8	.	.	.
COc1ccc(-c2csc(NC(=O)[C@H](C)N3C(=O)C4CC=CCC4C3=O)n2)cc1OC (stereo partly drawn)	1.7	.	15.7	10.7	46.8	19.8	.	.
O=C(N[C@@H]1c2ccccc2CC[C@@H]1OCc1ccccc1)c1ccc(C(F)(F)F)cc1	-9.9	.	4.6	0.0	-21.0	3.2	.	.
Cc1ccc(NC(=O)CSc2nnc(-c3ccco3)o2)cc1	-3.4	1.5	4.5	-13.0	8.5	98.7*	8.4	6.3
CC(=O)c1ccc(Nc2ccc([N+](=O)[O-])c3nonc23)cc1	19.7	-9.4	9.5	0.5	-2.4	77.9*	41.4	38.6*
C[C@H](O)[C@@H]1CN2CCc3ccc(-c4ccc5c(c4)OCO5)cc3[C@@H]2C[C@@H]1N(C)C(=O)c1cccc(Cl)c1	.	.	-1.5	.	-30.5	.	.	.
Cc1c(C)n(C)c2ccc(C(=O)Nc3cccc4ccccc34)cc12	-17.5	-8.8	5.7	10.0	3.6	84.7*	77.4*	9.7
O=C(N/N=C/c1cccnc1)c1ccc([N+](=O)[O-])cc1	-2.0	1.5	3.7	-14.2	-2.5	106.5*	37.4	81.8*
Cc1sc2ncnc(NCC3(N4CCOCC4)CCCCC3)c2c1C	-23.1	-11.8	0.1	-36.6	-26.5	10.2	.	.
CCOc1ccc(N=Nc2c(=O)[nH]n3c(C)cc(C)nc23)cc1	-1.7	-8.9	-1.0	-8.7	-0.5	149.4*	64.1*	73.8*
CCCOC(c1ccccc1)(c1ccc(C(F)(F)F)cc1)C(Oc1nc(C)cc(C)n1)C(=O)O (stereo not drawn)	-8.2	5.3	25.4	-5.1	-3.8	10.2	.	.
Cc1ccc(-n2sc3ccccc3c2=O)cc1	32.3	-6.7	25.9	19.3	-0.6	24.8	.	.
O=C(NCc1cccnc1)c1ccc(Cl)cc1[N+](=O)[O-]	-21.5	-5.5	6.1	-15.6	-3.3	77.1*	40.8	32.8*
CNc1nc(N2CCc3ccccc32)ncc1F	-10.6	-3.0	1.6	3.9	-1.3	89.4*	83.4*	1.9
CC(C)(CO)Nc1ccc([N+](=O)[O-])cc1[N+](=O)[O-]	0.5	-4.0	-1.0	5.1	-14.0	93.6*	34.4	37.5*
SMILES	CHO parental Ca	GPR7 antag	TAAR1 agonist	OX1R antag-1	TAAR1 antagonist	OX1R antag-2	OX1R HTRF confirm	CHO-K1 HTRF
O=C(NC1CCCC1)c1cccc2c1C(=O)c1ccc(N3CCCCC3)cc1S2(=O)=O	-8.9	.	9.8	-22.4	20.9	4.4	.	.
Cc1c(NS(=O)(=O)c2cccs2)cccc1-c1nc2cccnc2s1	-14.4	-2.0	2.0	5.7	-7.1	34.0	.	.
COc1cc(C(=O)O)nc2ccc([N+](=O)[O-])cc12	-11.7	-14.3	6.2	-11.1	-0.1	88.1*	60.3*	98.4*
CNc1nc(NCc2cccc(OC)c2)c2sccc2n1	.	.	26.7	.	20.8	.	.	.
Cc1cc(C(=O)NC2CCCc3c2cnn3-c2cccc(C)c2C)no1 (stereo not drawn)	6.6	-3.8	1.4	-4.9	13.9	23.0	.	.
CCCS(=O)(=O)N1CCN(c2cc3c(cc2[N+](=O)[O-])n(C)c(=O)n3C)CC1	2.3	-8.1	7.8	-4.9	10.9	78.3*	33.2	48.7*
CCCc1cc(=O)oc2c(CN3CCCC3)c(O)ccc12	-14.1	-3.2	-0.8	-23.7	10.0	94.4*	14.5	1.4
Cc1c(COC(=O)NC(C)C)c(COC(=O)NC(C)C)c2n1CS(=O)(=O)C2	.	.	-0.1	.	-2.5	.	.	.
O=C(N[C@H](C(=O)N1CCC[C@H]1C(=O)NC1CCCC1)c1ccccc1)c1ccc(Cl)c(Cl)c1	.	.	-2.7	.	0.0	.	.	.
O=C(c1ccc2c(c1)C(=O)N(CCCO)C2=O)c1ccc2c(c1)C(=O)N(CCCO)C2=O	-14.7	-10.0	16.3	-16.0	43.3	148.9*	56.0*	66.7*
CN1CCCCC(NC(=O)COCc2ccccc2)C1=O (stereo not drawn)	.	.	0.8	.	-15.4	.	.	.
c1ccc(CCn2c(SCc3ccccc3)nnc2-c2ccncc2)cc1	-21.8	-7.2	9.9	-33.2	-8.4	101.3*	14.9	-2.5
O=C(N/N=C/c1ccc(-c2ccc([N+](=O)[O-])cc2)o1)C(O)c1ccccc1 (stereo not drawn)	-11.8	-14.7	3.8	-17.4	-6.0	17.7	.	.
Cc1[nH]c2ccccc2c1C(=O)COC(=O)C1CC(O)CN1S(=O)(=O)c1ccc(Cl)cc1 (stereo not drawn)	-21.6	.	12.2	-3.6	43.6	16.0	.	.
CC(=O)Nc1ccc(C(=O)NNC(=O)c2cc([N+](=O)[O-])cc([N+](=O)[O-])c2)cc1	-11.2	-5.4	7.2	-3.0	-7.0	80.3*	49.2	73.5*
